In ChEMBL document CHEMBL4138180, “neo-Clerodane Diterpenoids from Salvia polystachya Stimulate the Expression of Extracellular Matrix Components in Human Dermal Fibroblasts” (2017):
The source made the active and inactive calls. The calls are words filed in the database; no cut-off is given here.

Tests used:
NHDF [1] = test: Upregulation of COL1A1 mRNA expression in HDF at 100 uM after 48 hrs by RT-PCR analysis; format: functional, cell-based; details: Homo sapiens
In short: (§1)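 Positive control: ascorbic acid at 100 μM in basal medium (L15 Leibovitz, 10% FBS, antibiotics) added to normal human dermal fibroblasts at 70% confluence, 48 h, 37 °C. Total RNA reverse-transcribed with oligo dT, PCR 30 cycles, bands on 1.5% agarose quantified and normalized to GAPDH mRNA. Mean ± SD versus basal-medium control, one-way ANOVA.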

NHDF [2] = test: Upregulation of elastin mRNA expression in HDF at 100 uM after 48 hrs by RT-PCR analysis; format: functional, cell-based; details: Homo sapiens; in short: as §1
NHDF [3] = test: Upregulation of COL1A1 mRNA expression in HDF at 0.28 uM after 48 hrs by RT-PCR analysis relative to control; format: functional, Homo sapiens
In short: (§2)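 Normal human dermal fibroblasts from plastic-surgery biopsies, collagenase-disaggregated, grown in L15 Leibovitz with 10% FBS and penicillin/streptomycin at 37 °C. At 70% confluence refed with medium containing 0.26−0.29, 2.56−2.93 or 25.6−29.3 μM compound for 48 h. Total RNA, oligo-dT RT-PCR, 30 cycles, agarose gel band densitometry normalized to GAPDH. Fold versus basal-medium control, mean ± SD, one-way ANOVA.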

NHDF [4] = test: Upregulation of […] mRNA expression in HDF at 0.28 to 27.9 uM after 48 hrs by RT-PCR analysis relative to control; format: functional, Homo sapiens; in short: as §2
NHDF [5] = test: Upregulation of COL5A1 mRNA expression in HDF at 0.28 uM after 48 hrs by RT-PCR analysis relative to control; format: functional, Homo sapiens; in short: as §2
NHDF [6] = test: Upregulation of elastin mRNA expression in HDF at 0.28 to 27.9 uM after 48 hrs by RT-PCR analysis relative to control; format: functional, Homo sapiens; in short: as §2
NHDF [7] = test: Inhibition of elastin mRNA expression in HDF at 0.28 to 27.9 uM after 48 hrs by RT-PCR analysis; format: functional, cell-based; details: Homo sapiens; in short: as §2
Escherichia coli = test: Antibacterial activity against Escherichia coli at 0.5 to 8 ug after 18 hrs by agar disc diffusion method; format: functional, organism-based
In short: (§3)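 Bacteria suspended in saline at 10^8 CFU mL−1; 0.1 mL spread on nutrient agar (pH 6.8). Filter-paper disks carrying 8, 4, 2, 1 and 0.5 μg of compound (in DMSO) placed on the plates. Incubated aerobically at 37 °C for 18 h. Inhibition zone measured by caliper. Ampicillin and DMSO disks served as controls.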

Bacillus sp. = test: Antibacterial activity against Bacillus sp. at 0.5 to 8 ug after 18 hrs by agar disc diffusion method; format: functional, organism-based; in short: as §3
Candida albicans = test: Antifungal activity against Candida albicans ATCC 10235 at 0.5 to 8 ug after 24 hrs by agar disc diffusion method; format: functional, organism-based
In short: (§4)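 Qualitative disk diffusion on potato dextrose agar. Fungal inoculum at a final 10^5 CFU mL−1. Disks carried 8, 4, 2, 1 and 0.5 μg of compound in DMSO. Incubated aerobically at 37 °C for 24 h. Growth-inhibition zone measured by caliper. Amphotericin B and DMSO disks served as controls.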

Nakaseomyces glabratus = test: Antifungal activity against Candida glabrata CBS 138 at 0.5 to 8 ug after 24 hrs by agar disc diffusion method; format: functional, organism-based; in short: as §4
NHDF [8] = test: Upregulation of COL1A1 mRNA expression in HDF at 29.2 uM after 48 hrs by RT-PCR analysis relative to control; format: functional, Homo sapiens; in short: as §2
NHDF [9] = test: Upregulation of elastin mRNA expression in HDF at 0.29 to 29.2 uM after 48 hrs by RT-PCR analysis; format: functional, cell-based; details: Homo sapiens; in short: as §2
NHDF [10] = test: Inhibition of elastin mRNA expression in HDF at 0.29 to 29.2 uM after 48 hrs by RT-PCR analysis; format: functional, cell-based; details: Homo sapiens; in short: as §2
NHDF [11] = test: Upregulation of COL1A1 mRNA expression in HDF at 0.29 to 29.3 uM after 48 hrs by RT-PCR analysis; format: functional, cell-based; details: Homo sapiens
In short: (§5)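 Primary dermal fibroblasts from surgical biopsies, collagenase-dissociated and grown in L15 with 10% FBS at 37 °C. Total RNA (1 μg) was reverse-transcribed with oligo dT. PCR ran 30 cycles and products were run on 1.5% agarose. Bands were quantified and normalized to GAPDH, giving fold over the basal-medium control as mean ± SD, with one-way ANOVA.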

NHDF [12] = test: Upregulation of […] mRNA expression in HDF at 0.29 uM after 48 hrs by RT-PCR analysis relative to control; format: functional, Homo sapiens; in short: as §5
NHDF [13] = test: Upregulation of […] mRNA expression in HDF at 2.93 uM after 48 hrs by RT-PCR analysis relative to control; format: functional, Homo sapiens; in short: as §5
NHDF [14] = test: Upregulation of COL5A1 mRNA expression in HDF at 2.93 uM after 48 hrs by RT-PCR analysis relative to control; format: functional, Homo sapiens; in short: as §5
NHDF [15] = test: Upregulation of elastin mRNA expression in HDF at 0.29 to 29.3 uM after 48 hrs by RT-PCR analysis relative to control; format: functional, Homo sapiens; in short: as §5
NHDF [16] = test: Inhibition of elastin mRNA expression in HDF at 0.29 to 29.3 uM after 48 hrs by RT-PCR analysis; format: functional, cell-based; details: Homo sapiens; in short: as §5

O=C1O[C@H]([C@@H](O)CO)C(O)=C1O
Activity (NHDF [1]): Active | Activity (NHDF [2]): Active

C[C@@H]1[C@H]2C[C@@]34COC(=O)[C@H]3C[C@H]3O[C@H]3[C@H]4[C@@]13C[C@H](c1ccoc1)O[C@H]3O2
fold change (FC) (NHDF [3]): 1.6 | fold change (FC) (NHDF [4]): 2.1 - 2.5 | fold change (FC) (NHDF [5]): 2.2 | fold change (FC) (NHDF [6]): 2.7 - 3.2 | inhibition (NHDF [7]): inactive | Activity (Escherichia coli): inactive | Activity (Bacillus sp.): inactive | Activity (Candida albicans): inactive | Activity (Nakaseomyces glabratus): inactive

C[C@@H]1[C@H]2C[C@@]34COC(=O)[C@H]3CC=C[C@H]4[C@@]13C[C@H](c1ccoc1)O[C@H]3O2
fold change (FC) (NHDF [8]): 1.6 | Activity (NHDF [9]): Active | inhibition (NHDF [10]): inactive

C[C@]12C[C@H](c3ccoc3)OC(=O)[C@H]1CC[C@@]13COC(=O)C1=CC=C[C@H]32
Activity (NHDF [11]): inactive | fold change (FC) (NHDF [12]): 2.5 | fold change (FC) (NHDF [13]): 3.4 | fold change (FC) (NHDF [14]): 2.5 | fold change (FC) (NHDF [15]): 2.1 - 3.4 | inhibition (NHDF [16]): inactive | Activity (Escherichia coli): inactive | Activity (Bacillus sp.): inactive | Activity (Candida albicans): inactive | Activity (Nakaseomyces glabratus): inactive
